Positions count from the first letter of the chain named. Names may count otherwise.
Tests used:
[1] = biological target: T1, Acb2 (Pseudomonas phage PaMx33, UniProt A0A1C8HPQ3); experiment: Isothermal titration calorimetry; type: binding
[2] = biological target: T1, Acb2; experiment: HPLC assay of cyclic dinucleotide sequestering by Acb2; type: binding; settings: 40 μM Acb2 pre-incubated with 4 μM cyclic dinucleotide
[3] = biological target: CapV (Pseudomonas aeruginosa, UniProt P0DX85); experiment: Fluorogenic biochemical assay for CapV phospholipase activity; set-up: species or system P. aeruginosa BWHPSA011 (Pa011); settings: 3’,3’-cGAMP 0.025-0.8 μM, other cyclic dinucleotides 0.8 μM
[4] = biological target: T1, Acb2; experiment: Native-PAGE assay of Acb2 with cyclic dinucleotides; type: binding; settings: Acb2 14.3 μM, cyclic dinucleotide 1.8-7.2 μM
Summary of the method: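 Purified Acb2 (14.3 μM) preincubated 10 min at 18°C with cyclic dinucleotide at 1.8, 3.6 or 7.2 μM. Mixtures resolved on 5% native polyacrylamide gels and stained with Coomassie blue.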

[5] = biological target: Acb2 Y11A (Pseudomonas phage PaMx33, UniProt A0A1C8HPQ3, Y11A); experiment: ITC / native PAGE binding of 3’,3’-cGAMP to Acb2 Y11A mutant; settings: ITC and native PAGE
[6] = tested on: Acb2 homolog from E. coli phage T4 (gene vs.4); settings: cited from earlier work
[7] = biological target: Acb2 K26A (Pseudomonas phage PaMx33, UniProt A0A1C8HPQ3, K26A); experiment: ITC / native PAGE binding of 3’,3’-cGAMP to Acb2 K26A mutant; settings: ITC and native PAGE
[8] = biological target: the molecule itself; experiment: crystal structure
[9] = tested on: Pa011 CBASS immunity; experiment: Plaque assays with PaMx41 phage on Pa011 WT; type: cell-based, Pseudomonas aeruginosa; settings: variant overexpressed in Pa011 WT, in the presence of CBASS
Summary of the method: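 gp24 variants expressed episomally from arabinose-inducible, gentamicin-selected pHERD30T in Pa011 WT and ΔCBASS. Overnight culture (150 μl) mixed with top agar on LB agar. Phage lysate 10-fold serially diluted and spotted (2 μl) onto the solidified top agar; plates incubated at 37°C and titre read from plaques.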

[10] = biological target: T2, CapV (Pseudomonas aeruginosa, UniProt P0DX85); experiment: Gel filtration assay of Acb2 with CapV; type: binding, P. aeruginosa BWHPSA011 (Pa011); settings: molar ratio 5:1
T2 sequence (P0DX85 whole entry, looked up): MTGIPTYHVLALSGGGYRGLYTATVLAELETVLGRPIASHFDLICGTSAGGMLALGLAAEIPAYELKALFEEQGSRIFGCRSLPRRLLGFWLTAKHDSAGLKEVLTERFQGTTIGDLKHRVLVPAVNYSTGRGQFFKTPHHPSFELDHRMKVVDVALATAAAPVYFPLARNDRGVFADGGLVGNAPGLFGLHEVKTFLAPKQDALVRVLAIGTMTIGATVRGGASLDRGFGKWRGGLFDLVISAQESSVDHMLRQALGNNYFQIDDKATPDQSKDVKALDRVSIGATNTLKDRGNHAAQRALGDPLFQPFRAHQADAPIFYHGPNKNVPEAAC
Summary of the method: (§1)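 Acb2 (E. coli BL21(DE3), 0.2 mM IPTG at OD600 0.8, 18°C 12 h; Ni-NTA, tag removed with Ulp1, Superdex-200) incubated with His-tagged partner protein at 5:1 molar ratio overnight on ice. Gel filtration was on Superdex-200 increase 10/300 GL in 10 mM Tris–HCl pH 8.0, 200 mM NaCl, 5 mM DTT at 0.5 mL/min. Fractions were analysed by SDS-PAGE with Coomassie staining.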

[11] = biological target: T3, CdnA-Cap2 complex (Pseudomonas aeruginosa, UniProt P0DX86+P0DX87, C105A/C479A); experiment: Gel filtration assay of Acb2 with CdnA-Cap2 complex; type: binding, P. aeruginosa BWHPSA011 (Pa011); settings: molar ratio 5:1
T3 sequence (P0DX86 1-380): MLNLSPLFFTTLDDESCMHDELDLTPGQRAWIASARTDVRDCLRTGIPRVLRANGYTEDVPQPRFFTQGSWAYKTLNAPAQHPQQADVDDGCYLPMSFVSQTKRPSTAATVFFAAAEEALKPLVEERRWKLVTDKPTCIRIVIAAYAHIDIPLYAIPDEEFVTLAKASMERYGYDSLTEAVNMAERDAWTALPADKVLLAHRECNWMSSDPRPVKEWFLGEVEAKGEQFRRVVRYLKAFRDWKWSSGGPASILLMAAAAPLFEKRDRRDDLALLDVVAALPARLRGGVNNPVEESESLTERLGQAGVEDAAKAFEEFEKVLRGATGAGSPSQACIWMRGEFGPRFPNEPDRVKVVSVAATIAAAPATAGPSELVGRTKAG
T3 sequence (P0DX87 1-543 C105A/C479A): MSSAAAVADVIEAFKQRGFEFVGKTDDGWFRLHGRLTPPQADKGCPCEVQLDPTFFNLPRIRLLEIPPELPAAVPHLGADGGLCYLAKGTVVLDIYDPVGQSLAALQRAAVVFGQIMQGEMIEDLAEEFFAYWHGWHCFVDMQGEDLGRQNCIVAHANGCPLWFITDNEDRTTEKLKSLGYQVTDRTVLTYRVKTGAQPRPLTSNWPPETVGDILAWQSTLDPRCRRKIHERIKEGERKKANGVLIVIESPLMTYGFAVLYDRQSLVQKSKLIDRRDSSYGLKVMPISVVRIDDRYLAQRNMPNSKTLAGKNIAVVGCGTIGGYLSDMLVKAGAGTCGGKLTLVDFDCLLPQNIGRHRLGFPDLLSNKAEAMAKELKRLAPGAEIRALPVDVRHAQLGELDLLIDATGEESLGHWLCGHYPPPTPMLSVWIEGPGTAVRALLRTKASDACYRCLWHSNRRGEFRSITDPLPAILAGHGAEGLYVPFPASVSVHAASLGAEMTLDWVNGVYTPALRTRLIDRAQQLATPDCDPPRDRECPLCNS
Summary of the method: as §1

[12] = biological target: T2, CapV; experiment: Fluorogenic biochemical assay for CapV phospholipase activity; set-up: species or system P. aeruginosa BWHPSA011 (Pa011); settings: Acb2 or mutant 32 μM preincubated with 0.8 μM 3’,3’-cGAMP for 10 minutes
[13] = tested on: 3’,3’-cGAMP levels in phage-infected Pa011 cells; experiment: Intracellular 3’,3’-cGAMP measurements by ELISA in phage-infected Pa011 cells; type: cell-based, Pseudomonas aeruginosa; settings: overexpression in phage-infected Pa011 WT cells
[14] = biological target: T4, Cap2 (Pseudomonas aeruginosa, UniProt P0DX87); experiment: Gel filtration assay of Acb2 with Cap2; type: binding, P. aeruginosa BWHPSA011 (Pa011); settings: molar ratio 5:1
T4 sequence (P0DX87 1-543): T3 sequence (P0DX87 1-543 C105A/C479A) with A105C, A479C
Summary of the method: as §1

[15] = biological target: T5, CdnA (Pseudomonas aeruginosa, UniProt P0DX86); experiment: Gel filtration assay of Acb2 with CdnA; type: binding, P. aeruginosa BWHPSA011 (Pa011); settings: molar ratio 5:1
T5 sequence (P0DX86 1-380): T3 sequence (P0DX86 1-380)
Summary of the method: as §1

Chain of Acb2 K26A (A0A1C8HPQ3 whole entry K26A): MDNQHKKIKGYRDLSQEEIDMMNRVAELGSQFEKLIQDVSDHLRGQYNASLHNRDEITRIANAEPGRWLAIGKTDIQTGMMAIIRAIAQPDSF
Chain of Acb2 Y11A (A0A1C8HPQ3 whole entry Y11A): as the sequence (A0A1C8HPQ3 whole entry K26A) above, with Y11A, A26K counted along it

## Nc1ncnc2c1ncn2[C@@H]1O[C@@H]2COP(=O)(O)O[C@H]3[C@@H](O)[C@H](n4ccc(=O)[nH]c4=O)O[C@@H]3COP(=O)(O)O[C@H]2[C@H]1O [3’,3’-c-UMP-AMP]
[1]
  Kd: ~97 nM

## Nc1nc2c(ncn2[C@@H]2O[C@@H]3COP(=O)(O)O[C@H]4[C@@H](O)[C@H](n5ccc(=O)[nH]c5=O)O[C@@H]4COP(=O)(O)O[C@H]3[C@H]2O)c(=O)[nH]1 [3’,3’-c-UMP-GMP]
[1]
  Kd: ~524 nM

## Nc1ncnc2c1ncn2[C@@H]1O[C@@H]2COP(=O)(O)O[C@H]3[C@@H](O)[C@H](n4cnc5c(N)ncnc54)O[C@@H]3COP(=O)(O)O[C@H]2[C@H]1O [c-di-AMP]
[2]
  sequestering of cyclic dinucleotide by Acb2 (HPLC): sequester
[1]
  Kd: ~66 nM

## Nc1nc2c(ncn2[C@@H]2O[C@@H]3COP(=O)(O)O[C@H]4[C@@H](O)[C@H](n5cnc6c(=O)[nH]c(N)nc65)O[C@@H]4COP(=O)(O)O[C@H]3[C@H]2O)c(=O)[nH]1 [c-di-GMP]
[2]
  sequestering of cyclic dinucleotide by Acb2 (HPLC): very weak sequestering effect

## Nc1nc2c(ncn2[C@@H]2O[C@@H]3COP(=O)(O)O[C@H]4[C@@H](O)[C@H](n5cnc6c(N)ncnc65)O[C@@H]4COP(=O)(O)O[C@H]3[C@H]2O)c(=O)[nH]1 [3’,3’-cGAMP]
[3]
  activation of CapV phospholipase activity: activated
[2]
  sequestering of cyclic dinucleotide by Acb2 (HPLC): depletes detectable
[4]
  shift of purified Acb2 protein in native gel: significant shift
[5]
  binding of 3’,3’-cGAMP to Acb2 Y11A in vitro: abolished
[1]
  Kd: ~87 nM
[6]
  Kd: ~30 nM
[7]
  binding of 3’,3’-cGAMP to Acb2 K26A in vitro: abolished

## O=c1ccn([C@@H]2O[C@@H]3COP(=O)(O)O[C@H]4[C@@H](O)[C@H](n5ccc(=O)[nH]c5=O)O[C@@H]4COP(=O)(O)O[C@H]3[C@H]2O)c(=O)[nH]1 [3’,3’-c-di-UMP]
[1]
  Kd: ~99 nM

B1: Acb2 (anti-CBASS 2) from phage PaMx33 (natural protein, Pseudomonas aeruginosa phage PaMx33, UniProt A0A1C8HPQ3 1-93, looked up)
chain: MDNQHKKIKGYRDLSQEEIDMMNRVKELGSQFEKLIQDVSDHLRGQYNASLHNRDEITRIANAEPGRWLAIGKTDIQTGMMAIIRAIAQPDSF
[8]
  stoichiometry N: 6

B2: long gp24: 94 a.a. version of PaMx41 gp24 (orf24 X37Q), named Acb2 hereafter (protein)
chain: B1 chain
modifications: left off: His6-SUMO, end not stated, cleaved
[9]
  increase of PaMx41 WT phage titer: ≥ 4 orders of magnitude

B3: Acb2: phage anti-CBASS protein 2, purified from the naturally CBASS-resistant PaMx33 phage; hexameric cyclic dinucleotide sponge (protein)
chain: B1 chain
modifications: left off: His6-SUMO, end not stated, cleaved
[10]
  binding of Acb2 to purified CapV: did not bind
[11]
  binding of Acb2 to the CdnA-Cap2 complex: did not bind
[12]
  effect on 3’,3’-cGAMP-activated CapV activity: abrogated
[13]
  effect on detectable 3’,3’-cGAMP levels: reduced
[14]
  binding of Acb2 to purified Cap2: did not bind
[15]
  binding of Acb2 to purified CdnA: did not bind
